A selection: hits, their analogues and other compounds. The true share with any hit is near 2.3%.
TRPC4 act – activators of mouse TRPC4 channel; AID 2237; Q9QUQ5; HEK293 TRPC4beta/mu-opioid, Fluo4 calcium fluorescence; stronger effect = higher value; 0.49% of 310,000 active; B-score at 10 µM;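 active means B-score above 5 SD of library B-scores, and initial fluorescence ratio not above library mean plus 5 SD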;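 further: positive B-score marks a calcium rise read as TRPC4 activation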
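System – HEK293 cells stably co-expressing mouse TRPC4beta and mu-opioid receptor · Signal – Fluo4 calcium-sensitive dye fluorescence, kinetic, 1 Hz baseline · Benchmarks – buffer (low) and maximal DAMGO (high) · Read-out – B score of integrated fluorescence ratio per well · Incubation – dye loading 45 min room temperature, 110 s kinetic read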
TRPC4 PAM – allosteric potentiators of mouse TRPC4 channel; 0.42% of 310,000 active; Q9QUQ5; B-score at 10 µM; HEK293 TRPC4beta/mu-opioid, DAMGO EC20, Fluo-4 Ca2+ flux; stronger effect = higher value; AID 2227;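 active means B-score of calcium response area above 5 SD of library B-scores, with initial fluorescence ratio within 5 SD of library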;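 further: B-score of integrated fluorescence ratio over time as area under calcium response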
TRPC6 activator – mouse TRPC6 channel activation | AID 2550 | 0.13% of 310,000 active | B-score at 10 µM | Q61143 | HEK293-TRPC6 membrane potential dye fluorescence; stronger effect = higher value;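 active means B-score of the integrated fluorescence ratio above library mean plus 3 SD, and starting fluorescence ratio within library mean plus 5 SD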;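 further: higher score means more depolarization so channel activation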
Target sequence (Q61143 whole entry, looked up): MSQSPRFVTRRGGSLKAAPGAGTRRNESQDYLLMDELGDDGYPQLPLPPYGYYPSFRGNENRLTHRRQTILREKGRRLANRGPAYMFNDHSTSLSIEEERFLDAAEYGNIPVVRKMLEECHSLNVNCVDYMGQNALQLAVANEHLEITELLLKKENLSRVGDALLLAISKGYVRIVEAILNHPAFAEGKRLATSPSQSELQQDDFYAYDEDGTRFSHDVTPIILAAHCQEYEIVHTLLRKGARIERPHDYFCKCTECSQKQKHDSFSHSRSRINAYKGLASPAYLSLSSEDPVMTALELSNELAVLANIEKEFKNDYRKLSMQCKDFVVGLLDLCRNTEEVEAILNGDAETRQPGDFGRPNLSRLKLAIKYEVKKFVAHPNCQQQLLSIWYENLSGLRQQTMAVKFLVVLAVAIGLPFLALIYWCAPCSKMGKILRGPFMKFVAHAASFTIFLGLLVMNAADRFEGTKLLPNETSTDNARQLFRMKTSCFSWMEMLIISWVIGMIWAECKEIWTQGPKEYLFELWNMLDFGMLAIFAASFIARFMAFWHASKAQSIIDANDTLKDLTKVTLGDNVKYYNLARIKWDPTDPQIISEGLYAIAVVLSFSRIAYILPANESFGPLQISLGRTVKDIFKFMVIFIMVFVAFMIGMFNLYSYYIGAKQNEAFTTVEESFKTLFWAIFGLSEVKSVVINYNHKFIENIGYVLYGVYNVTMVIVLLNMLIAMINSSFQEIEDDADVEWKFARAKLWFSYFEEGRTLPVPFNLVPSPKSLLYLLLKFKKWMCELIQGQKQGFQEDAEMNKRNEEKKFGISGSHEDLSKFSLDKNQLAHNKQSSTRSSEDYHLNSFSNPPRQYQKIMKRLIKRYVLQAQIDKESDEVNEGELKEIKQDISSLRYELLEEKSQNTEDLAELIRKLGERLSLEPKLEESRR
TRPC6 inh – blocks the mouse TRPC6 cation channel; HEK293-TRPC6, membrane potential dye, ACh-evoked depolarization; stronger effect = lower value; Q61143; B-score at 10 µM; 1.1% of 310,000 active;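 active means B-score under library mean minus 3 SD, initial fluorescence not abnormally high, positive integrated signal ratio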;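 further: B-score derived from integrated fluorescence ratio over the kinetic read; more negative B-score means stronger inhibition of depolarization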
TRPC4 block – blocks the mouse TRPC4 cation channel. 0.39% of 300,000 active. HEK293 TRPC4beta/mu-opioid, DAMGO-evoked Fluo4 calcium flux; stronger effect = lower value. B-score at 10 µM. Q9QUQ5;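 active means B-score over 3 SD under the library average, no early fluorescence shift, positive overall ratio signal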
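material = TRPC4beta/mu-opioid receptor HEK293 cell line | probe or stimulus = sequential submaximal and maximal DAMGO stimulation | compound dosing = one concentration per compound | measured by = Fluo4 Ca2+ flux fluorescence | evaluation = integrated fluorescence ratio relative to baseline, converted to per-well B score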
Active calls of the source: *; i = inactive.

SMILES	TRPC4 act	TRPC4 PAM	TRPC6 activator	TRPC6 inh	TRPC4 block
Cn1cc(-c2nc3ccccc3[nH]2)c2ccccc21	i	i	i	i	-6*
COC(=O)[C@]1(CC(C)C)N[C@H](c2ccc(-c3cccc(Cl)c3)cc2)[C@@H]2C(=O)N(C)C(=O)[C@@H]21	i	i	i	i	i
COc1ccc(C2CC(=O)c3cnc(N4CCc5ccccc54)nc3C2)cc1OC (stereo unspecified)	i	i	i	i	i
CC(OC(=O)CSc1ccc(F)cc1)C(=O)NC1(C#N)CCCCC1 (stereo unspecified)	i	i	i	i	i
CCOC(=O)c1ccc(CNC(=O)c2cc(COc3ccccc3SC)on2)o1	i	i	i	i	i
Cc1nn(C)cc1/C=N/NC(=O)C(C)(C)Oc1ccc(Cl)cc1	i	11*	i	i	i
CCOC(=O)c1c(NC(=O)COC(=O)Cn2cnc3c2c(=O)n(C)c(=O)n3C)sc(C)c1CC	i	i	i	i	-7*
Clc1cc(Cl)cc(C2=NC(Cc3ccccc3)CO2)c1 (stereo unspecified)	132*	i	i	i	i
COc1ccccc1NC(=O)CNC(=O)c1ccc(Br)o1	i	i	i	i	i
COc1cccc(CC(=O)OCC(=O)NC(=O)c2ccc(OC(F)F)cc2)c1	i	i	i	i	i
Cc1nn(Cc2noc(C(=O)NCCc3ccccn3)n2)c(C)c1Br	82*	i	i	i	i
Cc1cc(=O)[nH]c(N2CCN(C(=O)c3ccco3)CC2)n1	i	i	i	i	i
CCC(=O)N/C(N)=N/c1nc(C)c2cc(OC)ccc2n1	i	i	i	i	-7*
NS(=O)(=O)c1ccc(CCNCc2ccccc2OCc2ccc(F)cc2)cc1	i	i	i	i	-6*
Cc1ccc([N+](=O)[O-])cc1NC(=O)CSc1nncn1-c1ccccn1	i	i	i	i	i
Cc1ccc2[nH]c(C(=O)NCCN3CCCC3)cc2c1	56*	i	i	i	i
CCOC(=O)C1(CCOc2ccccc2)CCN(Cc2cccn2-c2cccnc2)CC1	116*	i	i	i	i
O=C(Nc1ccccc1N1CCN(C(=O)c2ccc(Cl)cc2)CC1)c1cccc([N+](=O)[O-])c1	i	i	i	i	-6*
CCOC(=O)C(CCCCCOc1ccccc1[N+](=O)[O-])C(=O)OCC	i	i	i	i	-6*
CCOC(=O)c1c(NC(=O)CSc2ncn[nH]2)sc(C(C)=O)c1C	i	i	i	i	i
CCOc1ccc(OCc2ccc(C(=O)NCc3ccncc3)o2)cc1	i	i	i	i	i
COc1ccc(-c2nn(-c3ccccc3C)cc2CNC(C)c2cn(C)nc2C)cc1F (stereo unspecified)	118*	i	i	i	i
COCCCNC(=O)CN(CCc1ccccc1)S(=O)(=O)c1ccc(OC)cc1	i	i	i	i	i
OCC1(CCCc2ccccc2)CCN(Cc2cnc(N3CCOCC3)s2)CC1	46*	i	i	i	i
CSc1nc(N2CCOCC2)c2c3c(sc2n1)CCCC3	i	i	i	i	-6*
SMILES	TRPC4 act	TRPC4 PAM	TRPC6 activator	TRPC6 inh	TRPC4 block
CC(CN1CCCC(C(N)=O)C1)c1ccccc1 (stereo unspecified)	131*	i	i	i	i
Cc1nc2c(c(=O)c3ccccc3n2C)c(=O)n1C1CCCCCC1	i	i	i	i	i
COc1ccc(C(=O)C2CCCN(Cc3cn[nH]c3-c3ccc(F)cc3)C2)cc1OC (stereo unspecified)	44*	i	i	i	i
CC(=O)c1ccc(N2CCN(C(=O)c3ccc(Cn4c(=S)[nH]c5ccc(N6CCOCC6)cc5c4=O)cc3)CC2)cc1	i	14*	i	i	i
CN1CCN(CCCN(Cc2cccs2)C(=S)Nc2ccc(Cl)cc2)CC1	i	i	i	i	i
CCn1c2ccccc2c2cc(/C=N/NC(=O)c3cc(O)cc(O)c3)ccc21	i	i	i	i	-6*
CC(C)(C)c1cc(CCC(=O)NNC(=S)NC(=O)c2ccccc2)cc(C(C)(C)C)c1O	211*	i	i	i	i
COc1ccc(C2/C(=C(/O)c3ccccc3)C(=O)C(=O)N2CCO)cc1 (stereo unspecified)	i	i	i	i	i
CCCCCCCn1ccc(=N)cc1	i	i	i	i	i
NC(=O)C1CCCN(CCc2ccccc2)C1 (stereo unspecified)	103*	i	i	i	i
CC(=O)Oc1cccc(C(=O)Nc2ccc(NC(=O)c3cccs3)cc2)c1	i	i	i	i	i
Cc1ccccc1N(CC(=O)N/N=C/c1ccc(F)cc1)C(=O)c1ccccc1	91*	i	i	i	i
Cc1ccc(-n2cnn(-c3ccc([N+](=O)[O-])cc3[N+](=O)[O-])c2=O)cc1	i	i	i	i	-6*
CCCCn1c(CN2CCN(c3cccc(Cl)c3)CC2)nc2c1c(=O)n(C)c(=O)n2C	i	i	i	i	i
CCCN(CCC)CCNC(=O)CCC(=O)Nc1ccc2nc(N3CCOCC3)cc(C)c2c1	97*	i	i	i	i
CC(=O)NC(CC(=O)OCc1ccc([N+](=O)[O-])cc1)c1ccccc1 (stereo unspecified)	i	i	i	i	i
COc1ccc(NC(=O)c2ccccc2Oc2ccccc2)cc1	i	i	i	i	i
CNC(=S)N1CCN(C(c2ccccc2)c2ccccc2)CC1	50*	i	i	i	-6*
CC(=O)Nc1ccc(S(=O)(=O)NCCC(=O)NCC2COc3ccccc3O2)cc1 (stereo unspecified)	i	i	i	i	i
COc1ccccc1C(=O)NCCC(=O)Nc1ccc(OC(F)(F)F)cc1	i	i	i	i	i
C=CCNC(=S)N1CCN(c2ncc(C(F)(F)F)cc2Cl)CC1	i	11*	i	i	i
Fc1ccccc1C1CC(c2ccco2)=Nc2ccccc2S1 (stereo unspecified)	i	i	i	i	i
CC(C)(c1ccccc1)c1ccc(OCC(O)CNC2CCN(Cc3ccccc3)CC2)cc1 (stereo unspecified)	92*	i	i	i	i
C/C(=N\NC(=O)c1cc2ccccc2cc1O)c1ccccn1	53*	i	i	i	i
COc1cccc(OCc2cc(C(=O)NCCN3CCCCC3CO)no2)c1 (stereo unspecified)	i	i	i	i	i
Cc1ccc(S(=O)(=O)Nc2ccc(C(=O)N3CCCC3)cc2)cc1	i	i	i	i	i

Compound activity deposited in PubChem by Johns Hopkins Ion Channel Center.
